Here are results for eight compounds from publication PMC8373685 (European journal of medicinal chemistry, 2021).

Some results are limits rather than exact numbers.

Data set [1] has as its system MiaPaCa2 cells. The data set can be described thus: Colony formation assay. As to conditions: 5 μM; compared to DMSO treated cells. The class given is cell-based. Summed up: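 MiaPaCa2 cells (1.0×10³) were seeded in 6-well plates and treated 24 h. They were then washed and grown 8–10 days, with medium changed every 3 days. Cells were fixed in 4% paraformaldehyde 15 min and stained with 0.5% crystal violet 2 h at room temperature. Colonies were counted in triplicate from 10x bright-field images against vehicle (DMSO); unpaired t-test.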

The test system of the next data set is MiaPaCa2. The data set can be described thus: Growth inhibition assay. In kind it is cell-based. The gist of the method:
(§1)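 Cell viability was read with PrestoBlue after 72 h incubation with test compound, n=3. Data are average ± SEM.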

The test system of data set [2] is MiaPaCa2 cells subcutaneously implanted. The data set can be described thus: Pancreatic tumor xenograft model. The class given is in vivo, athymic nude mice. As to conditions: treated versus vehicle, n = 5. The gist of the method: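 MiaPaCa2 cells (2.5×10⁶, Matrigel 2:1) were implanted s.c. in the flank of athymic nude mice and randomized at day 20 (n=6/group). Arms: vehicle, test compound 40 mg/kg orally daily, gemcitabine 15 mg/kg i.p. every 72 h, or combination. Mice were sacrificed after day 27. On FFPE tumors, Ki-67 was scored as % positive cells over 4 fields, and p-IKKβ by IHC histoscore (proportion 1–5 × intensity 0–3); n=5, unpaired t-test.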

Data set [3] has as its system caspase 3/7 activity in MiaPaCa2 cells. Description: Caspase 3/7 assay. In kind it is cell-based. As to conditions: 10 μM, 24h. The gist of the method: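 MiaPaCa2 cells were exposed to test compound for 24 h at 0.1% final DMSO, n=3. At 21 h, alamarBlue (1/10 well volume) was added for 3 h and fluorescence read at 560ex/590em. Plates equilibrated 15 min at room temperature, then Caspase-Glo reagent was added and luminescence read 2 h later. Value = (luminescence×100/fluorescence)/DMSO average.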

The test system of a further data set is T3M4. Description: Growth inhibition assay. As to conditions: 3-day cell growth assay. In kind it is cell-based. The gist of the method: as §1
Data set [4] can be described thus: Pharmacokinetic studies in mice. The class given is in vivo, CD1 mice. Summed up:
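CD1 mice received test compound orally at 20 mg/kg in DMSO:PEG400:H₂O 1:4:5, or intravenously at 10 mg/kg in DMSO:PEG400:H₂O 1:5:4. Mice were sacrificed at 0.083–24 h (8 time points) and plasma analysed by LC/MS/MS with carbamazepine as internal standard. PK parameters came from non-compartmental analysis; oral bioavailability was derived from oral versus intravenous AUC.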

Data set [5] relates to MiaPaCa2 cells. The data set can be described thus: Live/dead cell assay. As to conditions: 5 and 10 μM for 24h. The class given is cell-based.
Data set [6] concerns MiaPaCa2 cells. Description: Cell scratch. As to conditions: 5 μM at 24 and 48h; compared to DMSO. The class given is cell-based.
In data set [7] the target is TNFα-induced IKKβ-mediated NFκB activity. Description: κB luciferase reporter assay. In kind it is cell-based. As to conditions: for inhibition of TNFα-induced NFκB activity (SAR, in words): A549 luciferase reporter.

One may read the IC50 as the concentration that gives 50% inhibition. For the compound “1-(4-fluoro-3-(trifluoromethyl)phenyl)-3-(3-(1-methyl-1H-pyrazol-4-yl)quinoxalin-6-yl)urea [compound 84]”, the “inhibition of colony forming ability” value in the data set on MiaPaCa2 cells [1] is given as > 50%. Also, the growth inhibition result in the data set on MiaPaCa2 (3-day cell growth assay, MiaPaCa2) is on record as “low-μM potency”. Besides, in the data set on MiaPaCa2 (cell line not specified at place), the “potency in inhibiting pancreatic cancer cell growth relative to 13–197” value was ~ 4 fold. Also, the “p-IKKβ levels in tumor tissue” value in [2] (immunohistochemistry) is given as “reduction in p-IKKβ levels”. In [2], the “Ki67 staining (proliferation index) in tumor tissue” value was “reduction in Ki67 staining”. In data set [3], the “caspase 3/7 activation” value is “most potently induced caspase activation” and the “caspase 3/7 induction relative to 13–197” value is given as ~ 4 fold. Also, the growth inhibition result in the data set on T3M4 is “low-μM potency”. The “increase in oral bioavailability (%F) relative to 13–197” value in data set [4] is on record as ~ 5.7 fold. Moreover, in [4] (10 mg/kg intravenous versus 20 mg/kg oral), the “intravenous exposure (AUC0−∞) relative to oral exposure” value is on record as ~ 2.8 fold. Besides, in data set [4] (20 mg/kg oral), the “Tmax and Cmax relative to 13–197” value is reported as ~ 2.5 times; the “exposure (AUC0−∞) relative to 13–197” value is listed as ~ 4.3 fold. In addition, the “cell death in live/dead assay” value in the data set with MiaPaCa2 cells [5] is recorded as “induced MiaPaCa2 cell death in a dose-dependent manner”. Besides, the “inhibition of cell migration” value in the data set with MiaPaCa2 cells [6] was “more effective inhibiting the migration of PDAC cells”. The “IC50 ratio versus 13–197, TNFα-induced NFκB inhibition” value in [7] (84 versus reported value for 13–197) is ~ 2.5 fold. In data set [7] (read-out: IC50, TNFα-induced IKKβ-mediated NFκB activity, dose-response, dual luciferase reporter assay, n = 3), the IC50 stood at 3.3 ± 0.5 µM. In addition, in [7] (screened at 10μM), the “inhibition of TNFα-induced NFκB activity (SAR, in words)” value (“inhibition … (SAR, in words)” below) is “most potent inhibitor”.
On to “1-(4-fluoro-3-methoxyphenyl)-3-(3-(1-methyl-1H-pyrazol-4-yl)quinoxalin-6-yl)urea [compound 82]”, for which the “inhibition … (SAR, in words)” value in [7] (screened at 10μM) is given as “activity was restored”.
Regarding “1-(3-chloro-4-fluorophenyl)-3-(3-(1-methyl-1H-pyrazol-4-yl)quinoxalin-6-yl)urea [compound 80]”, in data set [7] (screened at 10μM), the “potency in NFκB screen relative to 13–197” value is recorded as ~ 3 fold.
On to `Cn1ccc(-c2cnc3ccc(NC(=O)Nc4ccc(F)c(Br)c4)cc3n2)c1` [compound 86, 1-(3-bromo-4-fluorophenyl)-3-(3-(1-methyl-1H-pyrrol-3-yl)quinoxalin-6-yl)urea], for which the “inhibition … (SAR, in words)” value in [7] (screened at 10μM) is recorded as “loss of activity”.
The same measure, in the same setting: the result for “1-(4-fluoro-3-(trifluoromethoxy)phenyl)-3-(3-(1-methyl-1H-pyrazol-4-yl)quinoxalin-6-yl)urea [compound 83]” reads “further improved”.
On the same count and under the same terms, the result for “1-(3-(1-methyl-1H-pyrazol-4-yl)quinoxalin-6-yl)-3-(3-(trifluoromethyl)phenyl)urea [compound 79]” reads “further improvement of activity”; that for `Cn1cc(-c2cnc3ccc(NC(=O)Nc4ccc(F)c(Br)c4)cc3c2)cn1` [compound 85, 1-(3-bromo-4-fluorophenyl)-3-(3-(1-methyl-1H-pyrazol-4-yl)quinolin-6-yl)urea], “loss of activity”.
Still for that read-out and setting: the result for “1-(4-fluoro-3-methylphenyl)-3-(3-(1-methyl-1H-pyrazol-4-yl)quinoxalin-6-yl)urea [compound 81]” reads “dramatically reduced the activity”.
